Results from ChEMBL document CHEMBL1156973, “(-)-Carbodine: enantiomeric synthesis and in vitro antiviral activity against various strains of influenza virus including H5N1 (avian influenza) and novel 2009 H1N1 (swine flu)” (Bioorg Med Chem Lett, 2010).

Legend:
[1] = Selectivity ratio of IC50 for MDCK cells to EC90 for Influenza B virus Malaysia/2506/2004 by virus yield reduction assay; format: ADME, cell-based; conditions: dog, mdck
Method in brief: (§1)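 IC50 (50% inhibition of uninfected MDCK cells) divided by EC90 (concentration reducing the infectious virus titer by 90% in the yield reduction assay).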

[2] = Selectivity ratio of IC50 for MDCK cells to EC50 for Influenza A virus Duck/MN/1525/81/H5N1 by neutral red dye uptake assay; format: ADME, cell-based; conditions: dog, mdck
Method in brief: (§2)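 Neutral red uptake in MDCK cells: IC50 (50% inhibition of uninfected cells) divided by EC50 (50% inhibition of virus effect), both from replicate serial-dilution assays.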

[3] = Selectivity ratio of IC50 for MDCK cells to EC50 for Influenza A virus Hong Kong/213/2003/H5N1 by neutral red dye uptake assay; format: ADME, cell-based; conditions: dog, mdck; method in brief: as §2
[4] = test system: Influenza A virus (A/Puerto Rico/8/1934(H1N1)); experiment: Antiviral activity against Influenza A virus Solomon Islands/03/2006/H1N1 infected MDCK cells after 3 days by virus yield reduction assay; format: functional, Influenza A virus (A/Solomon Islands/3/2006(H1N1))
Method in brief: (§3)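 Yield reduction assay: MDCK cells got serial compound dilutions and ≤300 CCID50 virus, in triplicate. Progeny virus was titrated. EC90 is the concentration reducing the infectious titer by 90%, as the mean of triplicates.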

[5] = test system: H5N1 subtype; experiment: Antiviral activity against Influenza A virus Hong Kong/213/2003/H5N1 infected MDCK cells after 3 days by virus yield reduction assay; format: functional, Influenza A virus (A/Hong Kong/213/2003(H5N1))
[6] = Selectivity ratio of IC50 for MDCK cells to EC90 for Influenza A virus Vietnam/1203/ 2004H/H5N1 by virus yield reduction assay; format: ADME, cell-based; conditions: dog, mdck; method in brief: as §1
[7] = test system: Influenza A virus (A/Puerto Rico/8/1934(H1N1)); experiment: Antiviral activity against Influenza A virus Solomon Islands/03/2006/H1N1 infected MDCK cells after 42 to 46 hrs by neutral red dye uptake assay; format: functional, organism-based, Influenza A virus (A/Solomon Islands/3/2006(H1N1)); conditions: mdck
Method in brief: (§4)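 Triplicate MDCK wells got serial compound dilutions, then ≤300 CCID50 of virus, with the same inoculum for all replicates. Antiviral effect was read by neutral red dye uptake. EC50 is the concentration giving 50% inhibition of the virus effect, as the mean of triplicates.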

[8] = Selectivity ratio of IC50 for MDCK cells to EC90 for Influenza A virus Wisconsin/67/2005/H3N2 by virus yield reduction assay; format: ADME, cell-based; conditions: dog, mdck; method in brief: as §1
[9] = Selectivity ratio of IC50 for MDCK cells to EC90 for Influenza A virus Solomon Islands/03/2006/H1N1 by virus yield reduction assay; format: ADME, cell-based; conditions: dog, mdck; method in brief: as §1
[10] = test system: Influenza A virus; experiment: Antiviral activity against Influenza A virus Vietnam/1203/ 2004H/H5N1 infected MDCK cells after 42 to 46 hrs by neutral red dye uptake assay; format: functional, organism-based, A/Viet Nam/1203/2004(H5N1); conditions: mdck
[11] = test system: Influenza B virus; experiment: Antiviral activity against Influenza B virus Malaysia/2506/2004 infected MDCK cells after 42 to 46 hrs by neutral red dye uptake assay; format: functional, organism-based, B/Malaysia/2506/2004; conditions: mdck; method in brief: as §4
[12] = test system: Influenza A virus; experiment: Antiviral activity against Influenza A virus California/07/2009 /H1N1 infected MDCK cells after 3 days by virus yield reduction assay; format: functional, A/California/07/2009(H1N1)
[13] = test system: Influenza B virus; experiment: Antiviral activity against Influenza B virus Malaysia/2506/2004 infected MDCK cells after 3 days by virus yield reduction assay; format: functional, B/Malaysia/2506/2004; method in brief: as §3
[14] = test system: H5N1 subtype; experiment: Antiviral activity against Influenza A virus Duck/MN/1525/81/H5N1 infected MDCK cells assessed as inhibition of virus-induced cytopathic effect after 3 days; format: functional, organism-based, Influenza A virus (A/duck/Minnesota/1525/1981(H5N1)); conditions: mdck
[15] = Selectivity ratio of IC50 for MDCK cells to EC50 for inhibition of virus-induced cytopathic effect of Influenza A virus Gull/PA/4175/83/H5N1; format: cell-based; conditions: dog, mdck
Method in brief: (§5)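 IC50 (50% inhibition of uninfected MDCK cells) divided by EC50 (concentration reducing virus-induced CPE by 50%, scored visually), both from replicate serial-dilution assays.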

[16] = Selectivity ratio of IC50 for MDCK cells to EC50 for Influenza B virus Malaysia/2506/2004 by neutral red dye uptake assay; format: ADME, cell-based; conditions: dog, mdck; method in brief: as §2
[17] = test system: H5N1 subtype; experiment: Antiviral activity against Influenza A virus Duck/MN/1525/81/H5N1 infected MDCK cells after 42 to 46 hrs by neutral red dye uptake assay; format: functional, organism-based, Influenza A virus (A/duck/Minnesota/1525/1981(H5N1)); conditions: mdck
[18] = test system: Influenza A virus; experiment: Antiviral activity against Influenza A virus Wisconsin/67/2005/H3N2 infected MDCK cells assessed as inhibition of virus-induced cytopathic effect after 3 days; format: functional, organism-based, Influenza A virus (A/Wisconsin/67/2005(H3N2)); conditions: mdck
Method in brief: (§6)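 Triplicate MDCK (ATCC CCL-34) wells got serial dilutions of compound. They were then inoculated with ≤300 CCID50, enough for ~100% CPE in control wells within 3 days, using the same inoculum for all replicates. CPE was scored visually. EC50 is the concentration reducing CPE by 50%, as the mean of triplicates.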

[19] = test system: Influenza B virus; experiment: Antiviral activity against Influenza B virus Malaysia/2506/2004 infected MDCK cells assessed as inhibition of virus-induced cytopathic effect after 3 days; format: functional, organism-based, B/Malaysia/2506/2004; conditions: mdck; method in brief: as §6
[20] = Selectivity ratio of IC50 for MDCK cells to EC50 for inhibition of virus-induced cytopathic effect of Influenza B virus Malaysia/2506/2004; format: cell-based; conditions: dog, mdck; method in brief: as §5
[21] = test system: Influenza A virus; experiment: Antiviral activity against Influenza A virus California/07/2009 /H1N1 infected MDCK cells assessed as inhibition of virus-induced cytopathic effect after 3 days; format: functional, organism-based, A/California/07/2009(H1N1); conditions: mdck
[22] = Selectivity ratio of IC50 for MDCK cells to EC50 for inhibition of virus-induced cytopathic effect of Influenza A virus California/07/2009 /H1N1; format: cell-based; conditions: dog, mdck; method in brief: as §5
[23] = Selectivity ratio of IC50 for MDCK cells to EC50 for Influenza A virus Solomon Islands/03/2006/H1N1 by neutral red dye uptake assay; format: ADME, cell-based; conditions: dog, mdck; method in brief: as §2
[24] = Selectivity ratio of IC50 for MDCK cells to EC50 for Influenza A virus Gull/PA/4175/83/H5N1 by neutral red dye uptake assay; format: ADME, cell-based; conditions: dog, mdck; method in brief: as §2
[25] = Selectivity ratio of IC50 for MDCK cells to EC50 for inhibition of virus-induced cytopathic effect of Influenza A virus Wisconsin/67/2005/H3N2; format: cell-based; conditions: dog, mdck; method in brief: as §5
[26] = test system: Influenza A virus; experiment: Antiviral activity against Influenza A virus Vietnam/1203/ 2004H/H5N1 infected MDCK cells assessed as inhibition of virus-induced cytopathic effect after 3 days; format: functional, organism-based, A/Viet Nam/1203/2004(H5N1); conditions: mdck
[27] = Selectivity ratio of IC50 for MDCK cells to EC50 for inhibition of virus-induced cytopathic effect of Influenza A virus Vietnam/1203/ 2004H/H5N1; format: cell-based; conditions: dog, mdck; method in brief: as §5
[28] = Selectivity ratio of IC50 for MDCK cells to EC50 for inhibition of virus-induced cytopathic effect of Influenza A virus Duck/MN/1525/81/H5N1; format: cell-based; conditions: dog, mdck; method in brief: as §5
[29] = test system: Influenza A virus; experiment: Antiviral activity against Influenza A virus Vietnam/1203/ 2004H/H5N1 infected MDCK cells after 3 days by virus yield reduction assay; format: functional, A/Viet Nam/1203/2004(H5N1)
[30] = Selectivity ratio of IC50 for MDCK cells to EC50 for Influenza A virus Wisconsin/67/2005/H3N2 by neutral red dye uptake assay; format: ADME, cell-based; conditions: dog, mdck; method in brief: as §2
[31] = test system: H5N1 subtype; experiment: Antiviral activity against Influenza A virus Duck/MN/1525/81/H5N1 infected MDCK cells after 3 days by virus yield reduction assay; format: functional, Influenza A virus (A/duck/Minnesota/1525/1981(H5N1))
[32] = Antiviral activity against Influenza A virus Solomon Islands/03/2006/H1N1 infected MDCK cells assessed as inhibition of virus-induced cytopathic effect after 3 days; format: functional, organism-based, Influenza A virus (A/Solomon Islands/3/2006(H1N1)); conditions: mdck; method in brief: as §6
[33] = Selectivity ratio of IC50 for MDCK cells to EC50 for Influenza A virus California/07/2009 /H1N1 by neutral red dye uptake assay; format: ADME, cell-based; conditions: dog, mdck; method in brief: as §2
[34] = test system: H5N1 subtype; experiment: Antiviral activity against Influenza A virus Gull/PA/4175/83/H5N1 infected MDCK cells assessed as inhibition of virus-induced cytopathic effect after 3 days; format: functional, organism-based, Influenza A virus (A/gull/Pennsylvania/4175/83(H5N1)); conditions: mdck
[35] = test system: H5N1 subtype; experiment: Antiviral activity against Influenza A virus Hong Kong/213/2003/H5N1 infected MDCK cells after 42 to 46 hrs by neutral red dye uptake assay; format: functional, organism-based, Influenza A virus (A/Hong Kong/213/2003(H5N1)); conditions: mdck
[36] = Selectivity ratio of IC50 for MDCK cells to EC50 for inhibition of virus-induced cytopathic effect of Influenza A virus Solomon Islands/03/2006/H1N1; format: cell-based; conditions: dog, mdck; method in brief: as §5
[37] = test system: Influenza A virus; experiment: Antiviral activity against Influenza A virus Wisconsin/67/2005/H3N2 infected MDCK cells after 3 days by virus yield reduction assay; format: functional, Influenza A virus (A/Wisconsin/67/2005(H3N2)); method in brief: as §3
[38] = test system: Influenza A virus; experiment: Antiviral activity against Influenza A virus California/07/2009 /H1N1 infected MDCK cells after 42 to 46 hrs by neutral red dye uptake assay; format: functional, organism-based, A/California/07/2009(H1N1); conditions: mdck
[39] = Selectivity ratio of IC50 for MDCK cells to EC90 for Influenza A virus California/07/2009 /H1N1 by virus yield reduction assay; format: ADME, cell-based; conditions: dog, mdck; method in brief: as §1
[40] = Selectivity ratio of IC50 for MDCK cells to EC90 for Influenza A virus Duck/MN/1525/81/H5N1 by virus yield reduction assay; format: ADME, cell-based; conditions: dog, mdck; method in brief: as §1
[41] = Selectivity ratio of IC50 for MDCK cells to EC90 for Influenza A virus Hong Kong/213/2003/H5N1 by virus yield reduction assay; format: ADME, cell-based; conditions: dog, mdck; method in brief: as §1
[42] = test system: H5N1 subtype; experiment: Antiviral activity against Influenza A virus Gull/PA/4175/83/H5N1 infected MDCK cells after 42 to 46 hrs by neutral red dye uptake assay; format: functional, organism-based, Influenza A virus (A/gull/Pennsylvania/4175/83(H5N1)); conditions: mdck
[43] = test system: Influenza A virus; experiment: Antiviral activity against Influenza A virus Wisconsin/67/2005/H3N2 infected MDCK cells after 42 to 46 hrs by neutral red dye uptake assay; format: functional, organism-based, Influenza A virus (A/Wisconsin/67/2005(H3N2)); conditions: mdck; method in brief: as §4
[44] = Selectivity ratio of IC50 for MDCK cells to EC50 for Influenza A virus Vietnam/1203/ 2004H/H5N1 by neutral red dye uptake assay; format: ADME, cell-based; conditions: dog, mdck; method in brief: as §2

For `Nc1ccn([C@@H]2C[C@H](CO)[C@@H](O)[C@H]2O)c(=O)n1` (racemic), the Ratio [1] was greater than 109, the “Ratio IC50/EC50” value [2] was greater than 83 and the “Ratio IC50/EC50” value [3] was greater than 230. For the same molecule, the EC90 [4] was 2300 nM, the EC90 [5] was 2000 nM and the Ratio [6] was greater than 34. The EC50 [7] was 2000 nM, the Ratio [8] was greater than 118 and the Ratio [9] was greater than 180. The EC50 [10] was 2900 nM, the EC50 [11] was 1300 nM and the EC90 [12] was 4.4 µM. The EC90 [13] was 3.8 µM, the EC50 [14] was 2400 nM and the “Ratio IC50/EC50” value [15] was greater than 376. The “Ratio IC50/EC50” value [16] was greater than 318, the EC50 [17] was 5 µM and the EC50 [18] was 2800 nM. The EC50 [19] was 800 nM, the “Ratio IC50/EC50” value [20] was greater than 518 and the EC50 [21] was 1500 nM. For the same molecule, the “Ratio IC50/EC50” value [22] was greater than 276, the “Ratio IC50/EC50” value [23] was greater than 207 and the “Ratio IC50/EC50” value [24] was greater than 296. For the same molecule, the “Ratio IC50/EC50” value [25] was greater than 148, the EC50 [26] was 1000 nM and the “Ratio IC50/EC50” value [27] was greater than 414. For the same molecule, the “Ratio IC50/EC50” value [28] was greater than 173, the EC90 [29] was 12.1 µM and the “Ratio IC50/EC50” value [30] was greater than 90. The EC90 [31] was 17.6 µM, the EC50 [32] was 1900 nM and the “Ratio IC50/EC50” value [33] was greater than 218. For the same molecule, the EC50 [34] was 1100 nM, the EC50 [35] was 1800 nM and the “Ratio IC50/EC50” value [36] was greater than 218. The EC90 [37] was 3.5 µM, the EC50 [38] was 1900 nM and the Ratio [39] was greater than 94. It also gave a Ratio [40] greater than 24, a Ratio [41] greater than 207 and an EC50 [42] of 1400 nM. The EC50 [43] was 4.6 µM and the “Ratio IC50/EC50” value [44] was greater than 143.
